According to ChEMBL document CHEMBL1157731, “Novel KCNQ2/Q3 agonists as potential therapeutics for epilepsy and neuropathic pain” (J Med Chem, 2010):

Tests used:
[1] = Displacement of radioligand from GABAB receptor at 10 uM
[2] = target: T1, Type-1 angiotensin II receptor (Homo sapiens) (UniProt P30556); assay: Displacement of [125I][Sar1,Ile8]-AT2 from human recombinant AT1 angiotensin receptor expressed in HEK293 cells at 10 uM; type: cell-based
T1 sequence (whole entry): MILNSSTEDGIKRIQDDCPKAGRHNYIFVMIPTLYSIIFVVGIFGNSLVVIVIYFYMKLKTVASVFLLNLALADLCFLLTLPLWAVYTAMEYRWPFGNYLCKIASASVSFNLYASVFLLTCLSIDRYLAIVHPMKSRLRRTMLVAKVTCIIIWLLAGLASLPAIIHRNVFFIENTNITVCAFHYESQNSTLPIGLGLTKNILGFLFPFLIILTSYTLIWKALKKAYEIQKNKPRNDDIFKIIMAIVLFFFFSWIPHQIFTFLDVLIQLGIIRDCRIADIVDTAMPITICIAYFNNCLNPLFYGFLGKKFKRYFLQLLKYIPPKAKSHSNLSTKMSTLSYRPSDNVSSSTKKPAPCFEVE

[3] = target: Adenosine receptor A2a (Homo sapiens) (UniProt P29274); assay: Displacement of [3H]CGS21680 from human recombinant adenosine A2A receptor expressed in HEK293 cells at 10 uM; type: cell-based
Adenosine receptor A2a (Homo sapiens), sequence (P29274 whole entry): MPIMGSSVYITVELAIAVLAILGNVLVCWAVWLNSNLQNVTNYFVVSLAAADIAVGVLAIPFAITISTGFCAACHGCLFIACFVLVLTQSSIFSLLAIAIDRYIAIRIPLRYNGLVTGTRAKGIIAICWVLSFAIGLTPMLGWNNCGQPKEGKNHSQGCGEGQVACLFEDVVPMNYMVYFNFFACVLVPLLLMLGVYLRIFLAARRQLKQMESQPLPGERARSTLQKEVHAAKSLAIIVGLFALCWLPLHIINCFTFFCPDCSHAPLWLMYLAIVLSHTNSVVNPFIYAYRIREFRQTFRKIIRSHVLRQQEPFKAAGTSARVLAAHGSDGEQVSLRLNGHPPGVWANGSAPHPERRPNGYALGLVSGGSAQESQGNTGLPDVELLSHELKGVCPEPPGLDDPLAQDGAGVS

[4] = target: Voltage-gated potassium channel, KQT; KCNQ2(Kv7.2)/KCNQ3(Kv7.3) (Homo sapiens, UniProt O43525+O43526); assay: Activation of KCNQ2/KCNQ3 expressed in CHO cells by isotopic efflux assay; type: cell-based
Voltage-gated potassium channel, KQT; KCNQ2(Kv7.2)/KCNQ3(Kv7.3), sequence (O43526 whole entry): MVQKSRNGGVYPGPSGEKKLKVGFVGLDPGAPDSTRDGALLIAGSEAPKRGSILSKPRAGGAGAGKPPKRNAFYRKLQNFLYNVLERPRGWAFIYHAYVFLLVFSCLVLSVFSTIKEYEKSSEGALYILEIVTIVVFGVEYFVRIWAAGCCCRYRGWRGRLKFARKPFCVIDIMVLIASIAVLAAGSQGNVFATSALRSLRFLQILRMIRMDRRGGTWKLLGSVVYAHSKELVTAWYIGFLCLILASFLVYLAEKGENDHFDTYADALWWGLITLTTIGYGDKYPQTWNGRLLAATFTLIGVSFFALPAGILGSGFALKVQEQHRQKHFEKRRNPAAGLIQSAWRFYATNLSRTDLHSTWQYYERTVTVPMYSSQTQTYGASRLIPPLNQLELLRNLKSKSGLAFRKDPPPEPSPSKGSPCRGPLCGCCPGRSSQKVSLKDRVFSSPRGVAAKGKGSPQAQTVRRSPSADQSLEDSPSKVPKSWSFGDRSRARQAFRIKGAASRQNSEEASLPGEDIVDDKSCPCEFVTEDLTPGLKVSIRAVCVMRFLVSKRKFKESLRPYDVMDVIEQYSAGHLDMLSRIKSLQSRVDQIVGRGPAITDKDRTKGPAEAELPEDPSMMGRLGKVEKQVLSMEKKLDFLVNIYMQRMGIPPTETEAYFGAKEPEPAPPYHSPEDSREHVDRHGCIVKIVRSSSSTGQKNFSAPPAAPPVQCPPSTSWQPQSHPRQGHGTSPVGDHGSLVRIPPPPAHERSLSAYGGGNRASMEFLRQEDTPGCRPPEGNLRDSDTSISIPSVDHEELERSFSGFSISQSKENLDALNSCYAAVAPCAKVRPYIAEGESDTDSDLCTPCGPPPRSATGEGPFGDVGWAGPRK
Voltage-gated potassium channel, KQT; KCNQ2(Kv7.2)/KCNQ3(Kv7.3), sequence (O43525 whole entry): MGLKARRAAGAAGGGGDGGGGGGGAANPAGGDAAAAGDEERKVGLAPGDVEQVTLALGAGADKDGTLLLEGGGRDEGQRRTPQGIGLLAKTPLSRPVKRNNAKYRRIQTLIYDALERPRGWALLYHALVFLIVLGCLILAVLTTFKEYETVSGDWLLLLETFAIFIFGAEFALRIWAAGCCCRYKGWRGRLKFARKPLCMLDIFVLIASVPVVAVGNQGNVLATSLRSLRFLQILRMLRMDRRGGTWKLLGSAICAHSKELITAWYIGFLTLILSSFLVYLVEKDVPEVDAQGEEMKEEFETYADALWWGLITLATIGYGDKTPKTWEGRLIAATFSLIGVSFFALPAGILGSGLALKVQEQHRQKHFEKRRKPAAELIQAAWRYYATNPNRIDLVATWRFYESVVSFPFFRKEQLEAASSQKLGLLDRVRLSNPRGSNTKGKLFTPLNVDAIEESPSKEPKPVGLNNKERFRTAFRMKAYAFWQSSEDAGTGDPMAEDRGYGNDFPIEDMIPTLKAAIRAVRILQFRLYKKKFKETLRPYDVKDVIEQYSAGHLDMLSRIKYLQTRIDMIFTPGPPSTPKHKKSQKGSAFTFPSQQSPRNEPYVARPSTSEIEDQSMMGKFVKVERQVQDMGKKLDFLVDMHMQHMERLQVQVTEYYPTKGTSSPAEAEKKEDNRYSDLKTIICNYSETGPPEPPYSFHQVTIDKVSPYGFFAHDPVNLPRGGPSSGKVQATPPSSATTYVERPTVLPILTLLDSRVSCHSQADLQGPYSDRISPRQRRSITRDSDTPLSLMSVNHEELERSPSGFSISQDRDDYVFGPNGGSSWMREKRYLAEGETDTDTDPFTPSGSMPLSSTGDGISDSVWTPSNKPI
How it was run: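 86Rb+ flux in K+-channel-expressing cells loaded by culture in 86RbCl, then washed in EBSS. Preincubated with drug (0.01-30 μM in EBSS), then efflux stimulated by submaximal KCl (generally 7-20 mM) with drug still present. Supernatant and SDS lysate counted by Cherenkov. Percent efflux normalized to high-KCl (generally 30-135 mM) maximum. EC50 from eight-point half-log curves; mean of 2-4 determinations ± SEM.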

[5] = target: T2, Alpha-2A adrenergic receptor (Homo sapiens) (UniProt P08913); assay: Displacement of radioligand from alpha 2 adrenergic receptor at 10 uM
T2 sequence (whole entry): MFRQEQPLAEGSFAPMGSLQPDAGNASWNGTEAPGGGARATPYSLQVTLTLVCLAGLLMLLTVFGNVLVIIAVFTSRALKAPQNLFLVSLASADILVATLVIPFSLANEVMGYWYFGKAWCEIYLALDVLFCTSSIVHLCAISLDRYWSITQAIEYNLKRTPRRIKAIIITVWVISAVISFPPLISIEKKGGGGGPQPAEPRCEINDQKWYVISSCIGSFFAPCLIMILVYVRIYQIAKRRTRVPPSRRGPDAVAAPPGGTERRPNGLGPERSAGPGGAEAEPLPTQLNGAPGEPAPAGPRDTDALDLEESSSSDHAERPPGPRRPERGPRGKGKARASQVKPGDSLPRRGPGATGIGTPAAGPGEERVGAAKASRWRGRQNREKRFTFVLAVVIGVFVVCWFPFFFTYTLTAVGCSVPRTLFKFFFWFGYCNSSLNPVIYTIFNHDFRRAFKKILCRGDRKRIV

[6] = target: T3, Cholecystokinin receptor type A (Homo sapiens) (UniProt P32238); assay: Displacement of radioligand from cholecystokinin A receptor at 10 uM
T3 sequence (whole entry): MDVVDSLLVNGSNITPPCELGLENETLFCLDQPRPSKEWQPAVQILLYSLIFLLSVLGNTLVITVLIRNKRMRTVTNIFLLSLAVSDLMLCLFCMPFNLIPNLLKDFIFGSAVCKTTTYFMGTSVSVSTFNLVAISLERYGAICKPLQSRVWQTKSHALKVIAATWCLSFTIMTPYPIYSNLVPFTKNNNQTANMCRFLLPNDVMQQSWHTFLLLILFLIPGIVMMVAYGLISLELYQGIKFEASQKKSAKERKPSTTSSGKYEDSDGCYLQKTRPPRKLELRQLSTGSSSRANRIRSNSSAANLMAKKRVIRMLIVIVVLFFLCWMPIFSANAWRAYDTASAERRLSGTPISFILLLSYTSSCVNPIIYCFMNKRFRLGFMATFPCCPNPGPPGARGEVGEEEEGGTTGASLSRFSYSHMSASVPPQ

[7] = target: T4, Muscarinic acetylcholine receptor M1 (Homo sapiens) (UniProt P11229); assay: Displacement of radioligand from muscarinic M1 receptor at 10 uM
T4 sequence (whole entry): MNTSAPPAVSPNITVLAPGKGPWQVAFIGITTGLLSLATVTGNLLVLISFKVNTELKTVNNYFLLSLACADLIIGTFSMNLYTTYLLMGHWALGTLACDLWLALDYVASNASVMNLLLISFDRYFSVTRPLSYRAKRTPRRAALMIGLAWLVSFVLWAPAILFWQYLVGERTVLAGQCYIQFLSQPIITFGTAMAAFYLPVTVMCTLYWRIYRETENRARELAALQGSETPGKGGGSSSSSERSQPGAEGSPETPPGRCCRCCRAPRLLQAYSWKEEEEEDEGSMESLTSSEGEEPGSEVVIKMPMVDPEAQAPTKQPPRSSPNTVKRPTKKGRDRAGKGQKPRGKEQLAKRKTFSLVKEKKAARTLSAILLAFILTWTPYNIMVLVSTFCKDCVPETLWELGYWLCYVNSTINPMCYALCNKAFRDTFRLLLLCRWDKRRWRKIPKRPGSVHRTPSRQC

[8] = target: Sodium-dependent serotonin transporter (Homo sapiens) (UniProt P31645); assay: Binding affinity to SERT at 10 uM by displacement assay
Sodium-dependent serotonin transporter (Homo sapiens), sequence (P31645 whole entry, looked up): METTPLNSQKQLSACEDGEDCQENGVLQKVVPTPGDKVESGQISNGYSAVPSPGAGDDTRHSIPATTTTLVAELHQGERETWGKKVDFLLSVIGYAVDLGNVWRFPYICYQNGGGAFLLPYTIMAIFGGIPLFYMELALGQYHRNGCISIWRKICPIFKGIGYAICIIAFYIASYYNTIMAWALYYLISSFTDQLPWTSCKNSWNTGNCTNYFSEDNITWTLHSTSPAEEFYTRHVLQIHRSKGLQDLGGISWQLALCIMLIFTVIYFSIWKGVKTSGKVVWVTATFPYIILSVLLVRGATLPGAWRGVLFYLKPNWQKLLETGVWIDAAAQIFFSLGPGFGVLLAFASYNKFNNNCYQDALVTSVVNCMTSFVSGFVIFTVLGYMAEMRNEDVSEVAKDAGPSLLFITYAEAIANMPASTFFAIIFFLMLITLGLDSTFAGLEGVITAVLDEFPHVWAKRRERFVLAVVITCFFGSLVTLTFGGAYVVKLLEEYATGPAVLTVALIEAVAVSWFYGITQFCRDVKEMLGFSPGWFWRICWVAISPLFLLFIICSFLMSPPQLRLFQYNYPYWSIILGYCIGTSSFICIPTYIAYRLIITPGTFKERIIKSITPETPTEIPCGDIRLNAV

[9] = Binding affinity to vasopressin V1 receptor at 10 uM by displacement assay
[10] = target: T5, B2 bradykinin receptor (Homo sapiens) (UniProt P30411); assay: Displacement of [3H]bradykinin from human recombinant bradykinin B2 receptor expressed in CHO cells; type: cell-based
T5 sequence (whole entry): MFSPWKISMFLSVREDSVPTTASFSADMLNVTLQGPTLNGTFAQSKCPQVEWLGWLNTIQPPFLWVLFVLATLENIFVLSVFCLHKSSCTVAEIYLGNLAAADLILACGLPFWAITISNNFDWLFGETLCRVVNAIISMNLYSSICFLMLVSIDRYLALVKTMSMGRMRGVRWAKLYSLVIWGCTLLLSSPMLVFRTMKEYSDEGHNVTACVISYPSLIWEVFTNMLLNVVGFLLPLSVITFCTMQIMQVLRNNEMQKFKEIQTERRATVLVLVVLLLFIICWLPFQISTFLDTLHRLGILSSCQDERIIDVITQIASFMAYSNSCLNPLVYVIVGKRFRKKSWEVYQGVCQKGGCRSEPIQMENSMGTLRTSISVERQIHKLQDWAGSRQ

Q: With Cn1/c(=N/NC(=O)CC2CCCC2)sc2cc(OC(F)(F)F)ccc21 as the compound, how does the Activity [1] read?
A: 12%

Q: What about the Activity [2] of the same compound?
A: 18%

Q: What about the Activity [3] of the same compound?
A: 12%

Q: And the EC50 [4]?
A: 44 nM

Q: And the Activity [5]?
A: 0%

Q: What about the Activity [6] of the same compound?
A: 53%

Q: What about the Activity [7] of the same compound?
A: 34%

Q: What about the Activity [8] of the same compound?
A: 50%

Q: What about the Activity [9] of the same compound?
A: 22%

Q: What about the Activity [10] of the same compound?
A: 49%

Q: Which Activity [1] does the source give for CC(C)OC(=O)N/N=c1\sc2cc(OC(F)(F)F)ccc2n1C here?
A: 0%

Q: And the Activity [2]?
A: 14%

Q: And the Activity [3]?
A: 10%

Q: And the EC50 [4]?
A: 95 nM

Q: And the Activity [5]?
A: 0%

Q: What about the Activity [6] of the same compound?
A: 11%

Q: What about the Activity [7] of the same compound?
A: 21%

Q: And the Activity [8]?
A: 16%

Q: What about the Activity [9] of the same compound?
A: 0%

Q: And the Activity [10]?
A: 0%

Q: Which Activity [1] does the source give for Cn1/c(=N/NC(=O)CC(C)(C)C)sc2cc(OC(F)(F)F)ccc21 here?
A: 16%

Q: And the Activity [2]?
A: 0%

Q: And the Activity [3]?
A: 0%

Q: And the EC50 [4]?
A: 49 nM

Q: What about the Activity [5] of the same compound?
A: 0%

Q: What about the Activity [6] of the same compound?
A: 0%

Q: And the Activity [7]?
A: 0%

Q: And the Activity [8]?
A: 20%

Q: What about the Activity [9] of the same compound?
A: 12%

Q: What about the Activity [10] of the same compound?
A: 0%
